Screening data (PubChem)
zVAD death inh = L929 zVAD cell death inhibition; viability rescue, % at 10 µM; AID 1377; 220,000 tested, 0.38% active; L929 zVAD necroptosis rescue, ATP luminescence, 24 h; with zVAD 60 µM;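 active = activation, scaled between plate controls, above about 75%, limit read from the data; inactive = activation under that limit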;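 also: 0% = zVAD with DMSO and 100% = DMSO alone without zVAD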
MDM2 E3 inh = Mdm2 E3 ligase (human) inhibition; Q00987; cell-based MDM2 ubiquitination luciferase reporter, 2 h; 0 = plate control, 100 = twice control, blank-subtracted; signal enhancement, % at 5 µM; 210,000 tested, 0.11% active; AID 1230;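 active = signal enhancement of 30% or more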;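 also: luminescence tracks abundance of the self-degrading MDM2-luciferase fusion protein; higher signal means inhibition of MDM2 E3 ligase activity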
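Assay system: stable mammalian line carrying autodegrading MDM2–luciferase fusion reporter; Input: 2000 cells in each well; Compound dosing: single-point 5 µM; Schedule: 2 h compound exposure at 37 °C; Signal: SteadyLite luciferase luminescence after 15 min room-temperature reagent incubation; Evaluation: % luminescence enhancement versus blank-corrected plate control mean; Benchmarks: plate controls and plate blanks.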
Beta2AR agonist = human beta-2 adrenergic receptor agonism by FAP. Am2.2-beta2AR cells, FAP receptor internalization, flow cytometry. 340,000 tested, 0.43% active. response, % (concentration not given with the values);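 active = response above a set limit, near 3 SD of response in nonfluorescent compounds, cut at about 42% in these data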
Target sequence (P07550 whole entry, looked up): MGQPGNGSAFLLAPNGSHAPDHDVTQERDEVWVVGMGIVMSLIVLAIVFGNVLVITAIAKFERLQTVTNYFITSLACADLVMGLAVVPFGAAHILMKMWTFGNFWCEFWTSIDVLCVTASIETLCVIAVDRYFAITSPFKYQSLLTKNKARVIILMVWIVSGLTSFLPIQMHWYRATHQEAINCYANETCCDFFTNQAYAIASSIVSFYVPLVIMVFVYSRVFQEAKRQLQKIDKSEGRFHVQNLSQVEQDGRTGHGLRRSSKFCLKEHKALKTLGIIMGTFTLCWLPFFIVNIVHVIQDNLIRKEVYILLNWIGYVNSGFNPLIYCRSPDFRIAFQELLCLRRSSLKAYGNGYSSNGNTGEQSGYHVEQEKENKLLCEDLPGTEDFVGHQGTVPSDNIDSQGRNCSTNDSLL
Dynein transport = dynein cargo transport inhibition | 3617.4 mouse cells, GR-EGFP nuclear translocation imaging; test concentration mostly 20 µM; stimulated with dexamethasone, 1 µM; active compounds read low | z-score, hits read low | 220,000 tested, 0.47% active;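 active = plate z-score of nuclear minus cytoplasmic receptor signal below a set negative limit, without overly bright fluorescence or cell loss, cut at about -3.5 in these data, passing the limit was not always enough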;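 also: z-score of nuclear minus cytoplasmic ring GR-EGFP intensity difference per well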
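Buffer or medium: tet-free, stripped-serum medium; Also added: dexamethasone, 1.0 µM final; Technique: high-content fluorescence imaging after fixation; Times: 48 h induction, 1 h compound, 30 min dex at 37 °C; Read-out: per-cell GR-EGFP intensity, nucleus versus surrounding cytoplasmic ring, well-averaged.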
TNF death inh = blocks TNF-alpha induced death of Jurkat FADD-/- cells; Jurkat FADD-/- TNF necroptosis rescue, ATP luminescence, 24 h; 0 = TNF only, 100 = no-TNF cells; 220,000 tested, 0.068% active; activation (protection from cell death), % at 10 µM;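 active = activation, meaning protection from cell death, of at least 50% relative to plate controls; inactive = activation below 50%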;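 also: necroptosis triggered by 40 ng/mL TNF-alpha added together with compound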
B2AR ag CP1 = human beta-2 adrenergic receptor agonism, cherry pick; shares compounds with Beta2AR agonist; Am2.2-beta2AR cells, FAP surface receptor, flow cytometry; active compounds read low; percent response (surface receptor), % at 10 µM; 1,100 tested, 25% active; AID 540358;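 active = surface receptor percent response at or below 58%, roughly 3 SD from nonfluorescent compounds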
FAP fluor counter = fluorescence artifact in beta-2AR agonist FAP counterscreen; shares compounds with Beta2AR agonist; Am2.2 cells, FAP fluorogen flow cytometry; active compounds read low; 1,100 tested, under 10 active; calls only at 10 µM; AID 588765;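 active = percent response below a set limit in fluorescence channel 1 and below 50% in channel 8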
Numbers without * were called inactive. Most compounds without a hit are left out; they make up all but 0.97% or so of the library.

`Cc1nc(C(=O)O)cc2c1[nH]c1ccccc12` gave Beta2AR agonist 3.
COc1ccc(C2/C=C\CN(C(=O)c3ccc(C)cc3)CC(=O)N2Cc2ccc(F)cc2)cc1 (stereo unspecified) was read as zVAD death inh 0, MDM2 E3 inh 18, Beta2AR agonist 9, Dynein transport -0.034, TNF death inh 1, B2AR ag CP1 102 and FAP fluor counter inactive.
Screening CCC(=O)NCc1csc(-c2cccs2)n1 returned zVAD death inh 1, MDM2 E3 inh 0, Beta2AR agonist 3, Dynein transport 0.74 and TNF death inh 5.
Cc1ccccc1OCc1nc(-c2ccc(NC(=O)c3ccc4c(c3)OCO4)cc2)no1 was read as zVAD death inh 1, MDM2 E3 inh -36, Beta2AR agonist -5, Dynein transport -1, TNF death inh -1, B2AR ag CP1 106 and FAP fluor counter inactive.
For Cc1ccc(-c2noc(COc3ccccc3C)n2)cc1 the results were zVAD death inh 0, MDM2 E3 inh -4, Beta2AR agonist -4, Dynein transport 0.49 and TNF death inh -1.
For CCN(CC)S(=O)(=O)c1ccc(N2CCCC2)c(NC(=O)C2=NN(c3ccccc3)C(=O)CC2)c1 the results were Beta2AR agonist 47*, B2AR ag CP1 99 and FAP fluor counter inactive.
`N#Cc1cc(-c2ccccc2)[nH]c1-c1nccc2ccccc12` gave zVAD death inh 1, MDM2 E3 inh -8, Beta2AR agonist -16, Dynein transport 0.2 and TNF death inh -7.
CCCc1nc2oc3c(NCC(C)O)ncnc3c2c2c1CCCC2 (stereo unspecified) was read as zVAD death inh -1, MDM2 E3 inh -9, Beta2AR agonist -2, Dynein transport 0.36, TNF death inh -7, B2AR ag CP1 125 and FAP fluor counter inactive.
CCn1c(CCNC(=O)c2cccs2)nnc1SCC(=O)Nc1ccc(Cl)cc1 was read as zVAD death inh 0, MDM2 E3 inh -2, Beta2AR agonist 3, Dynein transport -0.72 and TNF death inh 0.
Screening COc1ccc(C(=O)/C=C/c2ccc(OC(=O)c3cc(OC)c(OC)c(OC)c3)cc2)cc1 returned zVAD death inh 0, MDM2 E3 inh -30, Beta2AR agonist 21, Dynein transport -0.43 and TNF death inh -1.
For COc1ccc(CCNCC(O)c2ccccc2)cc1 (stereo unspecified) the results were zVAD death inh -1, MDM2 E3 inh -9, Beta2AR agonist -1, Dynein transport -0.88, TNF death inh 3, B2AR ag CP1 96 and FAP fluor counter inactive.
For Cc1cccc(C)c1N1CCN(CCn2c(=S)[nH]c3ccccc3c2=O)CC1 the results were Beta2AR agonist 4.
COc1ccc(C(=O)C2CCCN(C(=O)c3ccc(C(C)=O)s3)C2)c(C)c1 (stereo unspecified) was read as Beta2AR agonist -13.
Screening CCOc1cc(-c2nc3ccccn3c2NCC2CCCO2)ccc1O (stereo unspecified) returned zVAD death inh 1, MDM2 E3 inh -13, Beta2AR agonist 20, Dynein transport 1.8, TNF death inh -6, B2AR ag CP1 30* and FAP fluor counter inactive.
`Cc1cc(N(CCO)CCO)ccc1N=Nc1cc(F)ccc1F` gave zVAD death inh 2, MDM2 E3 inh -1, Beta2AR agonist -2, Dynein transport -1.2 and TNF death inh 2.
c1ccc(Cc2cc[n+](Cc3ccccn3)cc2)cc1 was read as zVAD death inh 0, MDM2 E3 inh -19, Beta2AR agonist 5, Dynein transport 0.091 and TNF death inh -1.
Cc1cc(C)c(NC(=O)OCCN2CCOCC2)c(C)c1 was read as zVAD death inh 0, MDM2 E3 inh -2, Beta2AR agonist 9, Dynein transport -1.2 and TNF death inh -1.
For CN1CCCC(CC2c3ccccc3Sc3ccccc32)C1 (stereo unspecified) the results were Beta2AR agonist 37, B2AR ag CP1 81 and FAP fluor counter inactive.
`Cc1ccc(C)c2nc3sc(C(=O)N4CCOCC4)c(N)c3cc12` gave zVAD death inh 11, MDM2 E3 inh -5, Beta2AR agonist 6, Dynein transport -1.1 and TNF death inh -3.
Screening O=C(c1ccc(N2CCCCS2(=O)=O)cc1)N1CCN(c2ccccc2F)CC1 returned Beta2AR agonist 6.
Cc1ccc(Sc2ncccc2COC(=O)Nc2c(C)cccc2C)cc1 was read as zVAD death inh 0, MDM2 E3 inh -13, Beta2AR agonist 63*, Dynein transport -0.033, TNF death inh -5, B2AR ag CP1 118 and FAP fluor counter inactive.
`COc1ccccc1C(CCNCc1ccccc1)c1ccc(OC(C)C)cc1` (stereo unspecified) gave Beta2AR agonist 25, B2AR ag CP1 111 and FAP fluor counter inactive.
Screening CCOc1ccc(N=NC2C(=O)N(C(N)=S)N=C2C)cc1 (stereo unspecified) returned Beta2AR agonist 1.
Screening CC1=C(C#N)C(c2cn(-c3ccccc3)nc2-c2cccs2)C(C#N)=C(C)N1 returned zVAD death inh 0, MDM2 E3 inh -19, Beta2AR agonist 108*, Dynein transport 0.13, TNF death inh -6, B2AR ag CP1 13* and FAP fluor counter inactive.
COc1ccc(C2=NN(C(=O)c3cccs3)C(c3ccc(OC)cc3)C2)cc1 (stereo unspecified) was read as zVAD death inh -1, MDM2 E3 inh -10, Beta2AR agonist 44*, Dynein transport -0.34, TNF death inh 1, B2AR ag CP1 43* and FAP fluor counter inactive.
COc1ccc(N(C(=O)c2cccc([N+](=O)[O-])c2)S(=O)(=O)c2ccc3c(c2)n(C)c(=O)n3C)cc1 was read as zVAD death inh -1, MDM2 E3 inh -4, Beta2AR agonist 54*, Dynein transport 0.64, TNF death inh -10, B2AR ag CP1 62 and FAP fluor counter inactive.
`COCCNC(=O)/C(C#N)=C/c1ccc(O)c([N+](=O)[O-])c1` gave zVAD death inh 10, MDM2 E3 inh -5, Beta2AR agonist 3, Dynein transport 1.7 and TNF death inh -1.
Screening Cc1ccc(NC(=O)c2ncn(CCCNCCCc3ccccc3)n2)cc1C returned Beta2AR agonist 42*, B2AR ag CP1 130 and FAP fluor counter inactive.
`COc1ccccc1-c1cc(C(F)(F)F)nc(S(=O)(=O)CCCC(=O)N2CCOCC2)n1` gave zVAD death inh 0, MDM2 E3 inh 27, Beta2AR agonist 47*, Dynein transport -0.65, TNF death inh -18, B2AR ag CP1 92 and FAP fluor counter inactive.
